Screens from PubChem BioAssay.
The list is not random: actives were taken first. Their share in the collection is about 2.8%.
E-selectin induc = E-selectin induction on HUVECs | P16581 | HUVEC E-selectin immunofluorescence imaging; normalized: neutral wells 0, TNF-alpha wells 100 | activation, % at 7.58 µM | 0.37% of 260,000 active;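 active means mean E-selectin-positive cell signal at least 10% of the positive control, reached in at least 60% of replicates, without over 20% cell loss; inconclusive means no rule given, readout overlaps actives, possibly toxicity-flagged; inactive means the rest, including those meeting only one limit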
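Read-out basis: % PE-positive cells; Test system: HUVEC primary endothelial cells; Technique: immunofluorescence imaging; Dosing: single-point compound dose.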
DENV2 CPE = DENV2-induced cell death inhibition. CPE inhibition, % at 9.99 µM. 1.7% of 350,000 active. DENV2-infected cells, cytopathic effect rescue, plate reader; in the data active means CPE inhibition above about 20%, passing the limit was not always enough; inconclusive means no clear call, values can overlap the other calls; tested in BHK-21 cells;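 further: 0% = median of neutral control wells and 100% = median of positive control wells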
SIRT5 block = inhibitors of human sirtuin-5 desuccinylase | Q9NXA8 | Purified SirT5, succinyl-peptide AMC, trypsin-coupled fluorescence | inhibition, % at 15 µM | 1.1% of 330,000 active | AID 652115; in the data active means inhibition above about 15%; inconclusive means no clear call, values can overlap the other calls
Target sequence (Q9NXA8 whole entry, looked up): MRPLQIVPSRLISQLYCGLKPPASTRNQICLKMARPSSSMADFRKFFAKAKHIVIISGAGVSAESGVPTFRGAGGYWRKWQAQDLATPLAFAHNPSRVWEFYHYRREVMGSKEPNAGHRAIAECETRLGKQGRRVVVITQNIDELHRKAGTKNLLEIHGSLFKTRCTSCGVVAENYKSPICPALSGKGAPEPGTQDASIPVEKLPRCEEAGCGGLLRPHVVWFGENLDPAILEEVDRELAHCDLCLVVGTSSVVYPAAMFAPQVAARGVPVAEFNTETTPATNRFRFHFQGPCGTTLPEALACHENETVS
The depositor's hits bear a star.

For COc1ccc(-c2noc3c2-c2nc(-c4ccccc4)sc2CC3)cc1 the results were E-selectin induc 0, DENV2 CPE -3 and SIRT5 block 3.
For CN(C[C@H]1N[C@@H](CO)[C@H]1c1ccc(-c2cccc(F)c2)cc1)C(=O)C1CCC1 the results were E-selectin induc 0, DENV2 CPE -5 and SIRT5 block -3.
For Cc1ccc(NC(=O)CN2C(=O)S/C(=C\c3cc(C)n(-c4ccc(C(=O)O)cc4)c3C)C2=O)cc1 the results were E-selectin induc -1, DENV2 CPE -5 and SIRT5 block 5.
CCCCNC(=O)CNC(=S)N(CCCN1CCOCC1)Cc1cccs1 was read as DENV2 CPE 44* and SIRT5 block -3.
`O=C(NC[C@@H]1CC[C@@H]2[C@@H](CN2Cc2ccccc2F)O1)C1CC1` gave DENV2 CPE 8 and SIRT5 block -2.
`COc1ccc(C#Cc2ccc([C@@H]3[C@@H](CO)N4CCCCN(S(=O)(=O)c5cn(C)cn5)C[C@H]34)cc2)cc1` gave E-selectin induc 0, DENV2 CPE 43* and SIRT5 block 2.
Screening C[C@@H]1CN([C@@H](C)CO)C(=O)c2cccc(NS(=O)(=O)c3ccc(F)cc3)c2O[C@H]1CN(C)Cc1ccc(C(=O)O)cc1 returned E-selectin induc 66*, DENV2 CPE 0 and SIRT5 block 2.
Cc1ccc(S(=O)(=O)Nc2ccc3c(c2)C(=O)N([C@H](C)CO)C[C@@H](C)[C@H](CN(C)C(=O)Nc2ccccc2)OCCCC[C@@H](C)O3)cc1 was read as E-selectin induc 0, DENV2 CPE -1 and SIRT5 block 3.
Screening Cc1noc(C)c1NC(=O)N[C@@H]1C=C[C@@H](CC(=O)NCc2ccc(Cl)c(Cl)c2)O[C@H]1CO returned E-selectin induc 0, DENV2 CPE 5 and SIRT5 block -2.
`C[C@@H]1CN([C@H](C)CO)C(=O)Cc2cc(NC(=O)C3CC3)ccc2O[C@@H]1CN(C)Cc1ccncc1` gave E-selectin induc 1, DENV2 CPE 21* and SIRT5 block -7.
Screening COC(=O)C[C@@H]1CC[C@@H]2[C@@H](COc3ccc(NC(=O)c4ccc(F)c(F)c4)cc3C(=O)N2C)O1 returned E-selectin induc 0, DENV2 CPE 11 and SIRT5 block -9.
For COc1cccc(/C=C(/C#N)c2nc3ccccc3[nH]2)c1OC(C)C(=O)O (stereo not drawn) the results were E-selectin induc 0, DENV2 CPE 1 and SIRT5 block 1.
`Cc1noc(C)c1NC(=O)Nc1ccc2c(c1)C(=O)N([C@@H](C)CO)C[C@@H](C)[C@@H](CN(C)C(=O)Nc1ccccc1)OCCCC[C@@H](C)O2` gave E-selectin induc 0, DENV2 CPE 22* and SIRT5 block 0.
`Cc1ccc(-c2cnc3c(c2)C(=O)N([C@H](C)CO)C[C@@H](C)[C@H](CN(C)C(=O)CN(C)C)O3)cc1` gave E-selectin induc 0, DENV2 CPE 7 and SIRT5 block -1.
For CCC(=O)N(C)C[C@H]1Oc2ncc(/C=C/c3ccccc3)cc2C(=O)N([C@@H](C)CO)C[C@H]1C the results were E-selectin induc 0, DENV2 CPE 1 and SIRT5 block -18.
`CN1C(=O)c2cc(NC(=O)c3ccc(C#N)cc3)ccc2OC[C@H]2O[C@@H](CC(=O)NCc3ccc4c(c3)OCO4)CC[C@@H]21` gave E-selectin induc 0, DENV2 CPE -2 and SIRT5 block 6.
`CN(C)CC#Cc1ccc([C@H]2[C@@H](CO)N3CCCCN(C(=O)C4CCCC4)C[C@@H]23)cc1` gave DENV2 CPE 12 and SIRT5 block 3.
Cc1cc(NC(=O)c2ccccc2F)n(C(C)(C)C)n1 was read as E-selectin induc 34* and DENV2 CPE -4.
`Cc1ccc2nc(N3C(=O)C(O)=C(C(=O)c4ccco4)C3c3ccc(O)cc3)sc2c1` (stereo not drawn) gave E-selectin induc 0, DENV2 CPE -3 and SIRT5 block 2.
For COc1ccccc1NC(=O)N1CC(=O)N2[C@H](C1)[C@@H](c1ccc(C#Cc3ccc(F)cc3)cc1)[C@@H]2CO the results were E-selectin induc -1, DENV2 CPE 69* and SIRT5 block 4.
C/C=C/c1ccc([C@H]2[C@@H](CNCC)N(c3nc(C)c(C)s3)[C@H]2CO)cc1 was read as E-selectin induc -1, DENV2 CPE 4 and SIRT5 block -3.
`C#CCNC(=O)C[C@@H]1C[C@@]2(C(=O)OCC)CCC=C2N(Cc2cccc3ccccc23)C1=O` gave DENV2 CPE 0 and SIRT5 block -5.
For Cc1ccc(S(=O)(=O)Nc2cccc3c2O[C@H](CN(C)Cc2ccc(Oc4ccccc4)cc2)[C@H](C)CN([C@H](C)CO)C3=O)cc1 the results were E-selectin induc 0.
For CCCN(C)C[C@H]1Oc2ncc(C#CCC(C)C)cc2C(=O)N([C@@H](C)CO)C[C@H]1C the results were E-selectin induc 1, DENV2 CPE 12 and SIRT5 block -2.
Screening CC1C(=O)N(Cc2cn(CCC3OCCCO3)nn2)CCS(=O)(=O)N1Cc1ccc(-c2ccccc2)cc1 (stereo not drawn) returned E-selectin induc 0, DENV2 CPE 5 and SIRT5 block 0.
`C[C@H](CO)N1C[C@H](C)[C@H](CN(C)Cc2ccc(-c3ccccc3)cc2)Oc2ccc(NC(=O)CCCCCC(=O)Nc3ccccc3N)cc2C1=O` gave E-selectin induc 18, DENV2 CPE 32* and SIRT5 block 23*.
For CN(C)C(=O)C[C@H]1CC[C@H]2[C@@H](COc3ccc(NC(=O)c4cnccn4)cc3C(=O)N2C)O1 the results were E-selectin induc 0, DENV2 CPE 60* and SIRT5 block 3.
`CS(=O)(=O)N1CCc2cc(C(=O)N3CCN(c4ccc(F)cc4)CC3)ccc21` gave DENV2 CPE 5 and SIRT5 block -1.
For C[C@@H]1CN([C@H](C)CO)C(=O)c2cccc(N(C)C)c2O[C@H]1CN(C)C(=O)Nc1ccc(C(F)(F)F)cc1 the results were DENV2 CPE 14.
For C[C@@H]1CN([C@H](C)CO)C(=O)c2cc(C#CC3CCCC3)cnc2O[C@@H]1CN(C)Cc1ccncc1 the results were E-selectin induc -4, DENV2 CPE -9 and SIRT5 block 5.
`Cc1ccccc1CNS(=O)(=O)c1ccc2c(c1)C(C)(C)C(=O)N2C` gave E-selectin induc 0, DENV2 CPE -3 and SIRT5 block -1.
Screening O=C(Cn1ccc(NC(=O)OCc2ccccc2)nc1=O)NCCN1CCOCC1 returned E-selectin induc 0 and DENV2 CPE 13.
Screening Cc1ccc(S(=O)(=O)Nc2ccc3c(c2)C(=O)N([C@H](C)CO)C[C@H](C)[C@@H](CN(C)Cc2ccccc2)OCCCC[C@@H](C)O3)cc1 returned DENV2 CPE -5.
For Cc1onc(-c2ccc3c(c2)OCO3)c1-c1ccc2[nH]ccc2c1 the results were E-selectin induc 1, DENV2 CPE -1 and SIRT5 block -3.
For CCCN1C[C@H](C)[C@@H](OC)CN(C)C(=O)c2ccc(NC(=O)c3cccc(F)c3)cc2OC[C@H]1C the results were E-selectin induc 0, DENV2 CPE -10 and SIRT5 block 8.
For Cc1sc2ncnc(N3CCC(C(=O)Nc4ccc(Cl)cc4Cl)CC3)c2c1C the results were E-selectin induc 0, DENV2 CPE 30* and SIRT5 block -1.
